Test results as given in ChEMBL document CHEMBL4118244, “Design, synthesis and biological evaluation of benzofuran appended benzothiazepine derivatives as inhibitors of butyrylcholinesterase and antimicrobial agents” (Bioorg Med Chem, 2018).
pIC50: −log10 of the molar value. Values after ≈ are worked out from the molar mass of the structure shown. Active and inactive are the calls of the source. No cut-off for these calls is given here.

Tests used:
Proteus vulgaris [1] = experiment: Antibacterial activity against Proteus vulgaris PTCC 1182; format: functional
Staphylococcus aureus [2] = experiment: Antibacterial activity against Staphylococcus aureus ATCC 29737; format: functional
Staphylococcus aureus [3] = experiment: Antibacterial activity against Staphylococcus aureus ATCC 29737 assessed as diameter of inhibition zone at 200 ug per disc after 24 hrs by agar disc diffusion method; format: functional; conditions: ATCC 29737, 24 h, read-out: DIZ
How it was run: (§1)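 Agar disc diffusion. Compounds at 20 mg mL⁻¹ in DMSO, filter-sterilised. 100 µL of 10⁸ CFU mL⁻¹ bacteria spread on nutrient agar. 6 mm discs carried 10 µl (200 µg per disc), with DMSO discs as negative control. Incubation 24 h at 37 °C. Read-out is inhibition zone diameter, mean of 3 repeats (±1 mm).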

Proteus vulgaris [4] = experiment: Antibacterial activity against Proteus vulgaris PTCC 1182 assessed as diameter of inhibition zone at 200 ug per disc after 24 hrs by agar disc diffusion method; format: functional; conditions: PTCC 1182, 24 h, read-out: DIZ; how it was run: as §1
[5] = biological target: Acetylcholinesterase (Electrophorus electricus) (UniProt O42275); experiment: Inhibition of electric eel AChE using acetylthiocholine iodide as substrate pretreated for 15 mins followed by substrate addition measured for 6 mins by Ellman's method
How it was run: (§2)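 Ellman spectrophotometric assay in 0.1 M phosphate buffer pH 8.0 with DTNB, 25 °C. AChE (electric eel, Type V-S) or BChE was preincubated 15 min with compound before adding acetylthiocholine iodide or butyrylthiocholine iodide, respectively. Absorbance change at 412 nm was read for 6 min. Five concentrations were tested in triplicate, corrected by a nonenzymatic blank, with a no-inhibitor reference.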

Escherichia coli [6] = experiment: Antibacterial activity against Escherichia coli ATCC 10536 assessed as diameter of inhibition zone at 200 ug per disc after 24 hrs by agar disc diffusion method; format: functional; conditions: ATCC 10536, 24 h, read-out: DIZ; how it was run: as §1
Bacillus spizizenii [7] = experiment: Antibacterial activity against Bacillus subtilis ATCC 6633; format: functional
Aspergillus niger [8] = experiment: Antifungal activity against Aspergillus niger ATCC 16404 assessed as diameter of inhibition zone at 200 ug per disc after 72 hrs by agar disc diffusion method; format: functional; conditions: ATCC 16404, 72 h, read-out: DIZ
How it was run: (§3)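 Agar disc diffusion against mold. Compounds at 20 mg mL⁻¹ in DMSO, filter-sterilised. 6 mm discs carried 10 µl (200 µg per disc), with DMSO discs as negative control. Incubation 72 h at 30 °C. Read-out is growth inhibition zone diameter, mean of 3 repeats (±1 mm).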

Aspergillus niger [9] = experiment: Antifungal activity against Aspergillus niger ATCC 16404; format: functional
Klebsiella pneumoniae [10] = experiment: Antibacterial activity against Klebsiella pneumoniae ATCC 10031; format: functional
Aspergillus brasiliensis [11] = experiment: Antifungal activity against Aspergillus brasiliensis PTCC 5011; format: functional
[12] = test system: Staphylococcus epidermidis; experiment: Antibacterial activity against Staphylococcus epidermidis ATCC 12228; format: functional
Aspergillus brasiliensis [13] = experiment: Antifungal activity against Aspergillus brasiliensis PTCC 5011 assessed as diameter of inhibition zone at 200 ug per disc after 72 hrs by agar disc diffusion method; format: functional; conditions: PTCC 5011, 72 h, read-out: DIZ; how it was run: as §3
Cholinesterase = Cholinesterase (Equus caballus, UniProt P81908); experiment: Inhibition of equine serum BChE using butyrylthiocholine iodide as substrate pretreated for 15 mins followed by substrate addition measured for 6 mins by Ellman's method; conditions: for pIC50: read-out: IC50; how it was run: as §2
Escherichia coli [14] = experiment: Antibacterial activity against Escherichia coli ATCC 10536; format: functional
Shigella dysenteriae [15] = experiment: Antibacterial activity against Shigella dysenteriae PTCC 1188; format: functional
[16] = test system: Staphylococcus epidermidis; experiment: Antibacterial activity against Staphylococcus epidermidis ATCC 12228 assessed as diameter of inhibition zone at 200 ug per disc after 24 hrs by agar disc diffusion method; format: functional; conditions: ATCC 12228, 24 h, read-out: DIZ; how it was run: as §1
Shigella dysenteriae [17] = experiment: Antibacterial activity against Shigella dysenteriae PTCC 1188 assessed as diameter of inhibition zone at 200 ug per disc after 24 hrs by agar disc diffusion method; format: functional; conditions: PTCC 1188, 24 h, read-out: DIZ; how it was run: as §1
Bacillus spizizenii [18] = experiment: Antibacterial activity against Bacillus subtilis ATCC 6633 assessed as diameter of inhibition zone at 200 ug per disc after 24 hrs by agar disc diffusion method; format: functional; conditions: ATCC 6633, 24 h, read-out: DIZ; how it was run: as §1
Pseudomonas aeruginosa [19] = experiment: Antibacterial activity against Pseudomonas aeruginosa ATCC 27853; format: functional
Candida albicans [20] = experiment: Antifungal activity against Candida albicans ATCC 10231; format: functional
Salmonella paratyphi [21] = experiment: Antibacterial activity against Salmonella paratyphi A serotype ATCC 5702; format: functional
Pseudomonas aeruginosa [22] = experiment: Antibacterial activity against Pseudomonas aeruginosa ATCC 27853 assessed as diameter of inhibition zone at 200 ug per disc after 24 hrs by agar disc diffusion method; format: functional; conditions: ATCC 27853, 24 h, read-out: DIZ; how it was run: as §1
Klebsiella pneumoniae [23] = experiment: Antibacterial activity against Klebsiella pneumoniae ATCC 10031 assessed as diameter of inhibition zone at 200 ug per disc after 24 hrs by agar disc diffusion method; format: functional; conditions: ATCC 10031, 24 h, read-out: DIZ; how it was run: as §1
Salmonella paratyphi [24] = experiment: Antibacterial activity against Salmonella paratyphi A serotype ATCC 5702 assessed as diameter of inhibition zone at 200 ug per disc after 24 hrs by agar disc diffusion method; format: functional, Salmonella enterica subsp. enterica serovar Paratyphi A; conditions: Salmonella enterica, ATCC 5702, 24 h; read-out: DIZ; how it was run: as §1
Candida albicans [25] = experiment: Antifungal activity against Candida albicans ATCC 10231 assessed as diameter of inhibition zone at 200 ug per disc after 48 hrs by agar disc diffusion method; format: functional; conditions: ATCC 10231, 48 h, read-out: DIZ
How it was run: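 Yeast tested by agar disc diffusion. Compounds at 20 mg mL⁻¹ in DMSO, filter-sterilised. 6 mm discs carried 10 µl (200 µg per disc), with DMSO discs as negative control. Incubation 48 h at 30 °C. Zone diameter was averaged over 3 repeats (±1 mm).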

[26] = Salmonella enterica subsp. enterica serovar Paratyphi A

Chain of Acetylcholinesterase (Electrophorus electricus) (O42275 24-633 limits assumed): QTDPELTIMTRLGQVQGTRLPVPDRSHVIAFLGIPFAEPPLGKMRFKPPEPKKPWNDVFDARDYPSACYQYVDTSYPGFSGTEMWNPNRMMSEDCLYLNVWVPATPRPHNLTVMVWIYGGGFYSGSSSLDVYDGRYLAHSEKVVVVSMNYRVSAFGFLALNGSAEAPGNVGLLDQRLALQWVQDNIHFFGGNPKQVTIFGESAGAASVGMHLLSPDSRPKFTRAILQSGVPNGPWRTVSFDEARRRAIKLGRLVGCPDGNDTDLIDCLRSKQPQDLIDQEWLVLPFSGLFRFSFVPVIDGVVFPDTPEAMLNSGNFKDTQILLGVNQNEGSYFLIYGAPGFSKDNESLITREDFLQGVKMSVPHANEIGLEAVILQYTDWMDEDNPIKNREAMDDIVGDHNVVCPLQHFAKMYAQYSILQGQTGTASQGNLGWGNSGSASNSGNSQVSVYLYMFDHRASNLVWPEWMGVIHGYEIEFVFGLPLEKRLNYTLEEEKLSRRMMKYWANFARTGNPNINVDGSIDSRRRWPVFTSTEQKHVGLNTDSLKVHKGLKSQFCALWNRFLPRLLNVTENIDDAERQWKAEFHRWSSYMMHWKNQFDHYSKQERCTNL
Chain of Cholinesterase (P81908 whole entry): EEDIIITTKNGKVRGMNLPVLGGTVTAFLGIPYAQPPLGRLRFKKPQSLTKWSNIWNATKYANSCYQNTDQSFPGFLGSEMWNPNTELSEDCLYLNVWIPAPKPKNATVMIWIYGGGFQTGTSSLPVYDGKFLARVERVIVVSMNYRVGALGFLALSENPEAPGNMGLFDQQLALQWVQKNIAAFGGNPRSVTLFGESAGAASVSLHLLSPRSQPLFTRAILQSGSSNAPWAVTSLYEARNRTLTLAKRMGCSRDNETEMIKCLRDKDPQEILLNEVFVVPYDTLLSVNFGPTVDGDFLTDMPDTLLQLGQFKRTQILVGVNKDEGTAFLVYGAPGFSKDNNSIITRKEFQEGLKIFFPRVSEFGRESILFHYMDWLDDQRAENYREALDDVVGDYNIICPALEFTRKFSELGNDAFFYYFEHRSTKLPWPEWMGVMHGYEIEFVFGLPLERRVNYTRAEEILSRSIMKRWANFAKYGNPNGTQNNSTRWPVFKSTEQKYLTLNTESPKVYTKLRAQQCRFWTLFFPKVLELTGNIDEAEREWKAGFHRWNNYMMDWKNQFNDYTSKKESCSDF

Row | SMILES | MIC (Proteus vulgaris [1]) | MIC (Staphylococcus aureus [2]) | zone of inhibition at 200 µg/disc (Staphylococcus aureus [3]) [mm] | zone of inhibition at 200 µg/disc (Proteus vulgaris [4]) [mm] | inhibition [5] | zone of inhibition at 200 µg/disc (Escherichia coli [6]) [mm] | MIC (Bacillus spizizenii [7]) | zone of inhibition at 200 µg/disc (Aspergillus niger [8]) [mm] | MIC (Aspergillus niger [9]) | MIC (Klebsiella pneumoniae [10]) | MIC (Aspergillus brasiliensis [11]) | MIC [12] | zone of inhibition at 200 µg/disc (Aspergillus brasiliensis [13]) [mm] | MIC (Escherichia coli [14]) | MIC (Shigella dysenteriae [15]) | zone of inhibition at 200 µg/disc [16] [mm] | zone of inhibition at 200 µg/disc (Shigella dysenteriae [17]) [mm] | zone of inhibition at 200 µg/disc (Bacillus spizizenii [18]) [mm] | MIC (Pseudomonas aeruginosa [19]) | MIC (Candida albicans [20]) | further results
1 | O=[N+]([O-])c1ccc2oc(C3=Nc4ccccc4SC(c4ccccc4F)C3)cc2c1 (configuration not stated) | 0.125 µg/mL (≈ 0.299 µM) | 2.5 µg/mL (≈ 5.97 µM) | 17 | 23 | inactive | 12 | inactive | < 6 | inactive | inactive | inactive | 5 µg/mL (≈ 11.9 µM) | < 6 | 50 µg/mL (≈ 119 µM) | inactive | 10 | < 6 | < 6 | inactive | 0.125 µg/mL (≈ 0.299 µM) | pIC50 (Cholinesterase): 4.66; MIC (Salmonella paratyphi [21]; [26]): inactive; zone of inhibition at 200 µg/disc (Pseudomonas aeruginosa [22]): < 6 mm; zone of inhibition at 200 µg/disc (Klebsiella pneumoniae [23]): < 6 mm; zone of inhibition at 200 µg/disc (Salmonella paratyphi [24]): < 6 mm; zone of inhibition at 200 µg/disc (Candida albicans [25]): 19 mm
2 | O=[N+]([O-])c1cccc(C2CC(c3cc4cc(Br)ccc4o3)=Nc3ccccc3S2)c1 (configuration not stated) | inactive | inactive | < 6 | < 6 | inactive | < 6 | 12.5 µg/mL (≈ 26.1 µM) | 20 | 0.25 µg/mL (≈ 0.522 µM) | inactive | 0.5 µg/mL (≈ 1.04 µM) | inactive | 23 | inactive | inactive | < 6 | < 6 | 19 | inactive | inactive | IC50 (Cholinesterase): Not Active; MIC (Salmonella paratyphi [21]; Salmonella enterica): 0.5 µg/mL (≈ 1.04 µM); zone of inhibition at 200 µg/disc (Pseudomonas aeruginosa [22]): < 6 mm; zone of inhibition at 200 µg/disc (Klebsiella pneumoniae [23]): < 6 mm; zone of inhibition at 200 µg/disc (Salmonella paratyphi [24]): 23 mm; zone of inhibition at 200 µg/disc (Candida albicans [25]): < 6 mm
3 | c1ccc2c(c1)N=C(c1cc3ccccc3o1)CC(c1cccc3ccccc13)S2 (configuration not stated) | – | 5 µg/mL (≈ 12.3 µM) | 10 | – | inactive | – | inactive | < 6 | inactive | – | inactive | 5 µg/mL (≈ 12.3 µM) | < 6 | – | – | 9 | – | < 6 | – | 25 µg/mL (≈ 61.6 µM) | pIC50 (Cholinesterase): 4.20; zone of inhibition at 200 µg/disc (Candida albicans [25]): 14 mm
4 | O=[N+]([O-])c1ccc2oc(C3=Nc4ccccc4SC(c4cccc5ccccc45)C3)cc2c1 (configuration not stated) | inactive | 0.25 µg/mL (≈ 0.555 µM) | 20 | < 6 | inactive | < 6 | 0.125 µg/mL (≈ 0.277 µM) | < 6 | inactive | 50 µg/mL (≈ 111 µM) | inactive | 0.25 µg/mL (≈ 0.555 µM) | < 6 | inactive | inactive | 30 | < 6 | 15 | inactive | 2.5 µg/mL (≈ 5.55 µM) | pIC50 (Cholinesterase): 4.26; MIC (Salmonella paratyphi [21]; Salmonella enterica): 50 µg/mL (≈ 111 µM); zone of inhibition at 200 µg/disc (Pseudomonas aeruginosa [22]): < 6 mm; zone of inhibition at 200 µg/disc (Klebsiella pneumoniae [23]): 11 mm; zone of inhibition at 200 µg/disc (Salmonella paratyphi [24]): 11 mm; zone of inhibition at 200 µg/disc (Candida albicans [25]): 13 mm
5 | Fc1ccccc1C1CC(c2cc3cc(Br)ccc3o2)=Nc2ccccc2S1 (configuration not stated) | inactive | 5 µg/mL (≈ 11.1 µM) | 10 | < 6 | inactive | < 6 | inactive | < 6 | inactive | inactive | inactive | 5 µg/mL (≈ 11.1 µM) | < 6 | inactive | inactive | 9 | < 6 | < 6 | 50 µg/mL (≈ 111 µM) | 25 µg/mL (≈ 55.3 µM) | pIC50 (Cholinesterase): 4.86; MIC (Salmonella paratyphi [21]; Salmonella enterica): 50 µg/mL (≈ 111 µM); zone of inhibition at 200 µg/disc (Pseudomonas aeruginosa [22]): 15 mm; zone of inhibition at 200 µg/disc (Klebsiella pneumoniae [23]): < 6 mm; zone of inhibition at 200 µg/disc (Salmonella paratyphi [24]): 11 mm; zone of inhibition at 200 µg/disc (Candida albicans [25]): 13 mm
6 | Brc1ccc2oc(C3=Nc4ccccc4SC(c4cccc5ccccc45)C3)cc2c1 (configuration not stated) | 12.5 µg/mL (≈ 25.8 µM) | 5 µg/mL (≈ 10.3 µM) | 10 | 19 | inactive | < 6 | 5 µg/mL (≈ 10.3 µM) | < 6 | inactive | inactive | inactive | inactive | < 6 | inactive | 50 µg/mL (≈ 103 µM) | < 6 | 14 | 12 | inactive | 25 µg/mL (≈ 51.6 µM) | pIC50 (Cholinesterase): 4.77; MIC (Salmonella paratyphi [21]; [26]): inactive; zone of inhibition at 200 µg/disc (Pseudomonas aeruginosa [22]): < 6 mm; zone of inhibition at 200 µg/disc (Klebsiella pneumoniae [23]): < 6 mm; zone of inhibition at 200 µg/disc (Salmonella paratyphi [24]): < 6 mm; zone of inhibition at 200 µg/disc (Candida albicans [25]): 14 mm
7 | CO[C@H]1/C=C/O[C@@]2(C)Oc3c(C)c(O)c4c(O)c(c(/C=N/N5CCN(C)CC5)c(O)c4c3C2=O)NC(=O)/C(C)=C\C=C\[C@H](C)[C@H](O)[C@@H](C)[C@@H](O)[C@@H](C)[C@H](OC(C)=O)[C@@H]1C [RIFAMPIN] | 0.125 µg/mL (≈ 0.152 µM) | 0.25 µg/mL (≈ 0.304 µM) | 10 | 10 | – | 11 | 0.125 µg/mL (≈ 0.152 µM) | – | – | 0.25 µg/mL (≈ 0.304 µM) | – | 0.25 µg/mL (≈ 0.304 µM) | – | 0.5 µg/mL (≈ 0.608 µM) | 0.25 µg/mL (≈ 0.304 µM) | 40 | 8 | 13 | inactive | – | MIC (Salmonella paratyphi [21]; [26]): inactive; zone of inhibition at 200 µg/disc (Pseudomonas aeruginosa [22]): < 6 mm; zone of inhibition at 200 µg/disc (Klebsiella pneumoniae [23]): 7 mm; zone of inhibition at 200 µg/disc (Salmonella paratyphi [24]): < 6 mm
